Laboratory results taken from the EternaBench riboswitch data.

Tested on: MS2 coat protein
Assay: apparent Kd, MS2 coat protein; higher = weaker binding; RNA-MaP array; FMN 200 µM where present
In short: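 Stalled E. coli RNA polymerase transcribed each design on Illumina sequencing-chip clusters. The clusters were titrated with SNAP-549-labelled MS2 coat protein, starting at 0.7 or 1.5 nM and doubling up to 3 µM, first without ligand and then with constant ligand, in 100 mM Tris-HCl pH 7.5, 80 mM KCl, 4 mM MgCl2, BSA, DTT, yeast tRNA and Tween-20. Green signal was normalised to red-channel RNA signal and to the control-cluster median Fmax. The apparent Kd is the median of filtered binding-curve fits made for each cluster.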

[1] = designed as: ON switch for flavin mononucleotide, no ligand
[2] = ligand present: flavin mononucleotide, designed as: ON switch for flavin mononucleotide
[3] = designed as: OFF switch for flavin mononucleotide, no ligand
[4] = ligand present: flavin mononucleotide, designed as: OFF switch for flavin mononucleotide

Sequence	apparent Kd [1] [nM]	apparent Kd [2] [nM]	apparent Kd [3] [nM]	apparent Kd [4] [nM]
GGGUACAUCGGAGGAUAUCAUGUAAAUACAUGAGGAUCACCCAUGUCGAAGGAGACAUCGGAGAUUGAGAAGGCCGAUGUACCG	87.7	579	–	–
UUGACAUUCAAGAAGGGUCACUCUACAUGAGGAUCACCCAUGUCUAUGGACAGGAUAUUGAUCGUCACCUGGUUAGCUUUCGGU	770	19	–	–
AUUGUGUGAGGAUAUUAGUAGUAGAUAAAUGGAGUUGUAACUGAGAAGGCACAUGAGGAUCACCCAUGUUCCUU	–	–	18.7	24.6
GGUACCAUUACAGGAUAUGCUUUCCUUUGGAAAGCAGAAGGGUGUAACAUGAGGAUCACCCAUGUGGUGCCAGGGCGUGAGCCC	659	182	–	–
GCAGACGUAGUGAGGAUAUGCUCUACCUCGGUAGAGCAGAAGGCACAUGAGGAUCACCCAUGUGAUUUUUCUGC	–	–	40	573
CCUCUACAUGAGGAUCACCCAUGUGAGGAUAUAAGAUUGCGGAUUCCGCACUACGGUCUUAGAAGGCGCGUGGA	–	–	19	38.1
AAAGGACGAGGAUAUACAUGAGGAUCACCCAUGUAAAAAGCAUAAUAAAAUAACUUAUGUAGAAGGCGUCCAAA	–	–	21.9	108
GAUACACAUGAGGAUCACCCAUGUGAGGAUAUGCGUACGUUGUCCGUAGGCGACGUGCGCAGAAGGCGCGUGAG	–	–	52.6	84
CGCAAGUAUACAUGAGGAUCACCCAUGUCAGAUAGGGUAAUCAGAAGGUACAAUUAGAGAUAGAGUAAGGAUAUGAAAUUUGCG	865	314	–	–
GCUUUAUUGGUCAGGAUAUACAUUUGUUACUCUUUGUAGAAGGGACAUGAGGAUCACCCAUGUACUUUACAUUC	–	–	16	17.4
UUUUAACAUGAGGAUCACCCAUGUCGUUCAAAUCAAGGAUAUCAAGCGUGUGCGCACGCUUGAGAAGGUGAAGCUC	54.2	191	–	–
ACCUUACAUGAGGAUCACCCAUGUCAGGAUAUCUCGGGCGGCCAAGGGCCGGCCGCCCAGAGAAGGGACGAGGA	–	–	14.5	13.7
CAGUACUGAGGAUAUACAUGAGGAUCACCCAUGUGUCCUAGCUAGGAAACUAGCAUUAGUAGAAGGCAGUACUG	–	–	18.9	300
AUCAGCUCGUCAGGAUAUACGUCACUGUGUCAGCAGUGUGGUAAGAUCACAUGAGGAUCACCCAUGUAGAAGGGACGAGCUGAU	–	–	12.9	235
UGUAUGGACAGAGGAUAUACGGAUAGGAUCUACUAUCUUCUUCAAAUAACAUGAGGAUCACCCAUGUAGAAGGCUGUCCAUACU	–	–	16.1	35.1
GGUACUCAAAGAGUACCAAUACGAACAUGAGGAUCACCCAUGUAGGAUAUGCUACUCAAAGAGUAGCAGAAGGACAUGUACCUA	–	–	17.5	99.2
ACUACUUAGUGAGGAUAUACAUAAUUUAUAACUGUAGAAGGCACAAACCUCAAUACAUGAGGAUCACCCAUGUGGUAUAUCUAU	–	–	188	380
AAAACGAUGUGAGGAUAUCACCGCUGUGACGGCUGAGAAGGCACAUGAGGAUCACCCAUGUGCAGGCGUGUGUGGGUAAUCCAA	–	–	186	139
CUUUUGUGAGGAUAUCAGUAGUAAUACAAUAGUAUUACUACUGAGAAGGCACAUGAGGAUCACCCAUGUUCUUC	–	–	25.5	68.2
GCGUCAGAAUUAAUUGUGACAGACAGAAGGCAAUAGUUCAUGUCAGACAUGAGGAUCACCCAUGUUGAGGAUAUGUAUUGACAC	–	–	5.62	5.65
GUAGCAUACCGAGGAUAUUCAUUACAUGAGGAUCACCCAUGUUUUAUAGGCCGAUUACGGCCUUGGGAGAAGGCGGAAUGCUAC	14.8	11.1	–	–
AGGACAAGGCAGAAGGGACAUGAGGAUCACCCAUGUACCGUGGUUCAGCAGUCAGGAUAUGCCAUAUGUAAACAUAUCGUAAGA	–	–	12.1	108
CCCAAACUUGGGCUUGGUUGUGCAUAGGAUAUCCUUGGACAUGAGGAUCACCCAUGUACAACUGUGGAGAAGGGUGCAGGACCU	39.1	16.4	–	–
GGAAUCUAGUCAGGAUAUCGGGCAAUAAUUGCACGAGAAGGGACAUGAGGAUCACCCAUGUACACCUCUGGUGAGUCUCGCAGG	–	–	16	44.3

Sequence	apparent Kd [1] [nM]	apparent Kd [2] [nM]	apparent Kd [3] [nM]	apparent Kd [4] [nM]
UCAUUUAAUACAGGAUAUGUUAGUAUACAGUAGAUUGGUUAUUACAUAAUAACAGAAGGGUAGAACAUGAGGAUCACCCAUGUA	265	96.2	–	–
AGCUGGUGACAGCAAGAAGUUUAACAUGAGGAUCACCCAUGUAGAAGGCUGUACGGUUACCGUACAGAGGAUAUACAUAGAAAG	–	–	43.7	57.5
AGAAACUACGAGAAGGACAUGUGGUAAAACGCAAACAUGAGGAUCACCCAUGUAGGAUAUCGUAGUUUCAGGAUCGUGAGAUCA	–	–	589	26.9
GUGCCUUGGGAGAAGGUUAUGUGCAAAGCAUUUAAAGGAUAUUCAUACCGGAAACGGACAUGAGGAUCACCCAUGUGGCACAAA	621	150	–	–
AAGAGUGCAGGAUAUACUUGUUAGGACGGUUGGAUGAUUUGACAUGAGGAUCACCCAUGUAGAAGGGCAGAGAG	–	–	155	129
GGUCUUCAAGUCAGGAUAUCGUCUAAUAGAUAUAACGAGAAGGGACAUGAGGAUCACCCAUGUCGUCUCAUCAG	–	–	23.6	69.1
GCACUGGAUGUAGGAUAUCAGGACGAUAAGUCCUGAGAAGGACAUGAGGAUCACCCAUGUGCCUUAACCAGUGCAUAUAAUAUA	–	–	12.9	17.3
CUCUUGUGAGGAUAUCGAAGAAAAGAAAAGAAAGAAAAGAACGAGAAGGCACAUGAGGAUCACCCAUGUAAGAA	–	–	57.2	171
GUUACCGUAGGAUAUACAUGAGGAUCACCCAUGUACUCAGUCGAUGGAUAAGAGUACUGUAGAAGGGCGCCGGC	–	–	140	150
CAGGCGGAGUCAGGAUAUGCACGGUGGACCUAUGACAUGAGGAUCACCCAUGUUACUACGCCUCAGCAGAAGGGACAACCUCCU	88.8	7.87	–	–
AGAAAACAUGAGGAUCACCCAUGUGAGGAUAUGCAAAUAUAUACGAAAGAUUAUAAAAGCAGAAGGCACAAAAG	–	–	111	130
GGAAUCUGUGUCACUCCAUUGACAUGAGGAUCACCCAUGUCGCAGGAUAUCAGGCGCGGAGCGACUGAGAAGGGCGACUCGCGG	–	–	86.4	50.5
AAAAAACAUGAGGAUCACCCAUGUCAGGAUAUCUGUAUUCAAUCCUCGGAUUGAAUACAGAGAAGGGACAAAAA	–	–	37.8	54.6
CCAGAGACAUAAGGAUAUCGAGUGGAUAACACUCGAGAAGGUAUGUGAAAACAUGAGGAUCACCCAUGUGAUCAAUACUCUGGA	20.1	20.4	–	–
UUUUGGUAAGGAUAUGCGUAGAUCUCGGAAACGAGAUCUACGCAGAAGGUACAUGAGGAUCACCCAUGUUGAUU	–	–	24.2	83.3
CGAUAUAUGAAGGGCGAAAGCCCACAUGAGGAUCACCCAUGUAGAAGGCGAUCCGCAACGCGGAUCGAGGAUAUAUAGUAUACA	–	–	9.48	10.4
AAAUUUAACGAAGGAUAUGGAUACAUGAGGAUCACCCAUGUUUAUUUUGUGAUCUUGUAUAAGUACCAGAAGGUCGUAUACAUA	–	–	165	459
AAAAAAAAAAACUAGGAUAUUUAACGGACAACAUGAGGAUCACCCAUGUCACAAAAAAAAAUAGUAAAGAAGGAGUAAAAAAAAAA	32.7	31.8	–	–
UGGUACUAGGGAGGAUAUGGGAAGAUACAUGAGGAUCACCCAUGUUAAAGAAUGCCGAGAGGCAACUAGAAGGCCCUAGUACCU	293	16.3	–	–
CCAAGCUGUGUGAGGAUAUGCUGGUCGAAAGAUCAGCAGAAGGCACAUGAGGAUCACCCAUGUGAAAAGCUUGG	–	–	18.3	50.9
ACACGGUAUGUAGGAUAUGCAUAGCAUUGCUAUGCAGAAGGACAUGAGGAUCACCCAUGUAUGUAUUCCAUACUAAUCCCGUGU	–	–	5.49	5.58
GGGUACAUCGGAGGAUAUCAUGUAAUUACAUGAGGAUCACCCAUGUCGAUGGAGACAUCGGAGAUUGAGAAGGCCGAUGUACCG	316	12.4	–	–
AUCAGCUCGUCAGGAUAUUCGUCACUGCGUCAGCAGUGUGGUAAGAUCACAUGAGGAUCACCCAUGUAGAAGGGACGAGCUGAU	–	–	8.23	19.2
GUACUCAUGUAAGGAUAUGCAGCCGUUUCGGCUGCAGAAGGUACUAUAAUACAUGAGGAUCACCCAUGUCUCUCGCAUUGCGAG	465	98.4	–	–
